# Measured values taken from ChEMBL document CHEMBL3769385 (J Med Chem, 2016).
# Active and inactive are the calls of the source.
# How the values were obtained:
# [1] = molecular target: 5-hydroxytryptamine receptor 2B (Homo sapiens, UniProt P41595); experiment: Agonist activity at recombinant human 5HT2B receptor expressed in Flp-In-293 cells assessed as calcium flux at 10 uM by FLIPR assay relative to 5-HT; format: functional, cell-based
# [2] = molecular target: T1, 5-hydroxytryptamine receptor 1A (Homo sapiens, UniProt P08908); experiment: Binding affinity to human 5HT1A receptor by radioligand binding assay
# T1 sequence (P08908 whole entry): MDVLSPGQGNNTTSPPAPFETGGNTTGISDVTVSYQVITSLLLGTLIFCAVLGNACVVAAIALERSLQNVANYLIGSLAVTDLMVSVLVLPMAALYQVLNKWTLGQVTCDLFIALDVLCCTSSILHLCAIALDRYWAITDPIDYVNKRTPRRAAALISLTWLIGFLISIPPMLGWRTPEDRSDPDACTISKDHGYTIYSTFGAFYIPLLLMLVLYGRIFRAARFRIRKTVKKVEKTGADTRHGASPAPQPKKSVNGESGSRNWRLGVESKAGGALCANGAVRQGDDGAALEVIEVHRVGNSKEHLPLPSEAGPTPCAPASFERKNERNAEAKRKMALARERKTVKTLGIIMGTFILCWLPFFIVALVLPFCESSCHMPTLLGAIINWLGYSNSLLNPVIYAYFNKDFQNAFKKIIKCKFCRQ
# [3] = system: Mus musculus; experiment: Cataleptic activity in C57BL/6J mouse at 0.01 to 30 mg/kg, ip measured after 60 mins; format: ADME, organism-based; details: in vivo, 1 h
# [4] = molecular target: T2, Alpha-2A adrenergic receptor (Homo sapiens, UniProt P08913); experiment: Binding affinity to human alpha-2A adrenergic receptor by radioligand binding assay
# T2 sequence (P08913 whole entry): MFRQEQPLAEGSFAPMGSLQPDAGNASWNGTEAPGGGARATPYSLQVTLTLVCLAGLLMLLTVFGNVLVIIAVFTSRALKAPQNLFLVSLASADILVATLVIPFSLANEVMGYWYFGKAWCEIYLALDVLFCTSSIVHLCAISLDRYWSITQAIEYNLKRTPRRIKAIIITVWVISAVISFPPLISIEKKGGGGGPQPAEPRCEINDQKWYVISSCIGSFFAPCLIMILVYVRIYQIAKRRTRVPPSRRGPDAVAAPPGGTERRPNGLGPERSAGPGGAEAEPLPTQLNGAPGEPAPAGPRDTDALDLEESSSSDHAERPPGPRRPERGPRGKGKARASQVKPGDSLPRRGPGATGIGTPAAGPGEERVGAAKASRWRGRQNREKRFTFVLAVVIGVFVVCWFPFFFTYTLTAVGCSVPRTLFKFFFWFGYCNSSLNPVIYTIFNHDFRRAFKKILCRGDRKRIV
# [5] = molecular target: T3, Alpha-2C adrenergic receptor (Homo sapiens, UniProt P18825); experiment: Binding affinity to human alpha-2C adrenergic receptor by radioligand binding assay
# T3 sequence (P18825 whole entry): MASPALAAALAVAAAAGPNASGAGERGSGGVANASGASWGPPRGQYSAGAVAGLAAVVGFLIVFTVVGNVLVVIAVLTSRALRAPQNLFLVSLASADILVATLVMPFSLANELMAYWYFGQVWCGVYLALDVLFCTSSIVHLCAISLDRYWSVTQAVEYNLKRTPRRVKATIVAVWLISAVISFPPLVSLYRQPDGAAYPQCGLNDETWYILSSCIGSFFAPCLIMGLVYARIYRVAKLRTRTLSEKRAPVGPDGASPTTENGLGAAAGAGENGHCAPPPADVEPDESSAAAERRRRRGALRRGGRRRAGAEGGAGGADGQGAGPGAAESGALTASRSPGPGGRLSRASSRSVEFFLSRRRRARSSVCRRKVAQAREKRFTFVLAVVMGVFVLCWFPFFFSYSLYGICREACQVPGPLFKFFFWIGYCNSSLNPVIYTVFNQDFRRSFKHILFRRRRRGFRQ
# [6] = molecular target: D(3) dopamine receptor (Homo sapiens, UniProt P35462); experiment: Binding affinity to dopamine D3 receptor (unknown origin) by radioligand binding assay
# [7] = Binding affinity to sigma 2 receptor (unknown origin) by radioligand binding assay; parameters: species or system Homo sapiens
# [8] = molecular target: Beta-2 adrenergic receptor (Homo sapiens, UniProt P07550); experiment: Binding affinity to human beta-2 adrenergic receptor by radioligand binding assay
# [9] = molecular target: T4, D(4) dopamine receptor (Homo sapiens, UniProt P21917); experiment: Binding affinity to human dopamine D4 receptor by radioligand binding assay
# T4 sequence (P21917 whole entry): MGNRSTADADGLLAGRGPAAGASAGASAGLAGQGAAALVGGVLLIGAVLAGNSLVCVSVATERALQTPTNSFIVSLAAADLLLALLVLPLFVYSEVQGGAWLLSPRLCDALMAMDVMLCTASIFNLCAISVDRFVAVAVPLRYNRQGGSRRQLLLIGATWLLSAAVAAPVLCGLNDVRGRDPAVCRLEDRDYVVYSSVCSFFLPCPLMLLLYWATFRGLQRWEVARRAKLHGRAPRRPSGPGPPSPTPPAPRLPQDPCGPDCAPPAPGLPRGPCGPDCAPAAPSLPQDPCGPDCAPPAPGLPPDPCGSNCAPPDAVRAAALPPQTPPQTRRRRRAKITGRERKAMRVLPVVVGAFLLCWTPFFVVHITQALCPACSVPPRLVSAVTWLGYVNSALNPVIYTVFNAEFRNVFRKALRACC
# [10] = molecular target: D(2) dopamine receptor (Homo sapiens, UniProt P14416); experiment: Binding affinity to human dopamine D2 receptor by radioligand binding assay
# [11] = molecular target: T5, Muscarinic acetylcholine receptor M5 (Homo sapiens, UniProt P08912); experiment: Binding affinity to human muscarinic acetylcholine M5 receptor by radioligand binding assay
# T5 sequence (P08912 whole entry): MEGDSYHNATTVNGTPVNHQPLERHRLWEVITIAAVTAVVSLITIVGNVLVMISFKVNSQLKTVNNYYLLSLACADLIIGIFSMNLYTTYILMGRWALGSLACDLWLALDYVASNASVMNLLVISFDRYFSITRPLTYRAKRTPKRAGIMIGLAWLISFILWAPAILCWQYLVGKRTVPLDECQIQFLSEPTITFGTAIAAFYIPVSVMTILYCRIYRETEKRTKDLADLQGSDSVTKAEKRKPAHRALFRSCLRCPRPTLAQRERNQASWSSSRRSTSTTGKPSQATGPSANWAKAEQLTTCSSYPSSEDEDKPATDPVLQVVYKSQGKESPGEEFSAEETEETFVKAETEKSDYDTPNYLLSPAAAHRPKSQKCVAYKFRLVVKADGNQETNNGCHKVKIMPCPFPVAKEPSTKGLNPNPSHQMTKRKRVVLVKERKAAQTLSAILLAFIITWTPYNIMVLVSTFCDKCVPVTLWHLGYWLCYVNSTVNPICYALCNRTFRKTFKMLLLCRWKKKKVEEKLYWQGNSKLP
# [12] = molecular target: 5-hydroxytryptamine receptor 7 (Homo sapiens, UniProt P34969); experiment: Binding affinity to human 5HT7 receptor by radioligand binding assay
# [13] = molecular target: Histamine H2 receptor (Homo sapiens, UniProt P25021); experiment: Binding affinity to histamine H2 receptor (unknown origin) by radioligand binding assay
# [14] = molecular target: Sodium-dependent serotonin transporter (Homo sapiens, UniProt P31645); experiment: Binding affinity to human SERT by radioligand binding assay
# [15] = molecular target: 5-hydroxytryptamine receptor 6 (Homo sapiens, UniProt P50406); experiment: Binding affinity to human 5HT6 receptor by radioligand binding assay
# [16] = system: Mus musculus; experiment: Cognitive enhancing effect in NR1-KD mouse hypoglutamatergic model of schizophrenia assessed as reduction in duration of object exploration during testing at 0.5 to 1 mg/kg, ip administered for 30 mins measured for 3 days relative to wild type mouse; format: functional, organism-based
# Procedure, shortened: (§1)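 Three daily 5-min trials: empty-chamber acclimation, two identical objects, then 24 h later one familiar plus one novel object (long-term memory). Sessions video-recorded; time spent investigating objects scored at training and testing.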
# [17] = system: Mus musculus; experiment: Suppression of AMPH-stimulated hyperlocomotion in C57BL/6J mouse assessed as reduction in distance travelled in open field at 5 to 30 mg/kg, ip administered for 15 mins followed by AMPH challenge measured after 105 mins; format: functional, organism-based
# Procedure, shortened: (§2)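 Mice, n = 7–10/treatment, injected with vehicle or 2–30 mg/kg and placed in an open field monitored by infrared beams. After 15 min baseline, they were given vehicle or 3 mg/kg d-amphetamine and recorded for a further 105 min. Distance travelled was taken in 5-min bins or as a cumulative value over 15 min baseline plus 75 min post-amphetamine.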
# [18] = system: Mus musculus; experiment: Increase in AMPH-disrupted 4 to 12 dB prepulse inhibition in C57BL/6J mouse at 2 mg/kg administered for 10 mins followed by AMPH challenge; format: functional, organism-based
# Procedure, shortened: (§3)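 Adult male C57BL/6 mice, n = 8–11/group, given vehicle or 0.5–4 mg/kg, then vehicle or 3 mg/kg amphetamine 10 min later. After 10 min acclimation in a startle chamber, 42 trials were run: 18 pulse-only (120 dB), 18 prepulse-pulse (4, 8, 12 dB prepulses) and 6 null. Peak startle (arbitrary units) was taken within 65 ms of pulse onset.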
# [19] = system: Mus musculus; experiment: Restoration of AMPH-disrupted 4 to 12 dB prepulse inhibition in C57BL/6J mouse at 0.5 to 1 mg/kg, ip administered for 10 mins followed by AMPH challenge; format: functional, organism-based; procedure, shortened: as §3
# [20] = system: Mus musculus; experiment: Attenuation of novel object recognition memory in wild type mouse assessed as decrease in preference for novel object at 1 mg/kg, ip administered for 30 mins measured for 3 days; format: functional, organism-based; procedure, shortened: as §1
# [21] = system: Mus musculus; experiment: Cognitive enhancing effect in NR1-KD mouse hypoglutamatergic model of schizophrenia at 0.5 to 1 mg/kg, ip administered for 30 mins measured for 3 days by novel object recognition memory test; format: functional, organism-based; procedure, shortened: as §1
# [22] = system: Mus musculus; experiment: Reduction in 120 dB acoustic stimulus-induced pulse-only response in C57BL/6J mouse at 0.5 to 2 mg/kg dose followed by AMPH challenge; format: functional, organism-based; procedure, shortened: as §3
# [23] = system: Mus musculus; experiment: Increase in AMPH-disrupted 4 to 12 dB prepulse inhibition in C57BL/6J mouse at 4 mg/kg, ip administered for 10 mins followed by AMPH challenge; format: functional, organism-based; procedure, shortened: as §3
# [24] = system: Mus musculus; experiment: Cognitive enhancing effect in NR1-KD mouse hypoglutamatergic model of schizophrenia assessed as reduction in duration of object exploration during training at 0.5 to 1 mg/kg, ip administered for 30 mins measured for 3 days relative to wild type mouse; format: functional, organism-based; procedure, shortened: as §1
# [25] = system: Mus musculus; experiment: Effect on 120 dB acoustic stimulus-induced pulse-only response in C57BL/6J mouse at 4 mg/kg, ip administered for 10 mins; format: functional, organism-based; procedure, shortened: as §3
# [26] = system: Mus musculus; experiment: Suppression of AMPH-stimulated hyperlocomotion in C57BL/6J mouse assessed as reduction in distance travelled in open field at 2 mg/kg, ip administered for 15 mins followed by AMPH challenge measured after 105 mins; format: functional, organism-based; procedure, shortened: as §2
# [27] = system: Mus musculus; experiment: Effect on 120 dB acoustic stimulus-induced pulse-only response in C57BL/6J mouse at 4 mg/kg, ip administered for 10 mins followed by AMPH challenge; format: functional, organism-based; procedure, shortened: as §3
# [28] = system: Mus musculus; experiment: Cataleptic activity in ip dosed C57BL/6J mouse measured after 60 mins; format: organism-based; details: in vivo, 1 h
# Procedure, shortened: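 Male C57BL/6J mice, n = 8–10/treatment/time-point, front paws placed on a 2.5 mm horizontal bar with rear paws on the bench, tested at baseline and then injected with vehicle, haloperidol (0.01–10 mg/kg) or test agent (0.01–30 mg/kg). Separate groups were scored at 60 min as time until paw removal, with a 60 s cut-off.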
# 5-hydroxytryptamine receptor 7, sequence (P34969 whole entry): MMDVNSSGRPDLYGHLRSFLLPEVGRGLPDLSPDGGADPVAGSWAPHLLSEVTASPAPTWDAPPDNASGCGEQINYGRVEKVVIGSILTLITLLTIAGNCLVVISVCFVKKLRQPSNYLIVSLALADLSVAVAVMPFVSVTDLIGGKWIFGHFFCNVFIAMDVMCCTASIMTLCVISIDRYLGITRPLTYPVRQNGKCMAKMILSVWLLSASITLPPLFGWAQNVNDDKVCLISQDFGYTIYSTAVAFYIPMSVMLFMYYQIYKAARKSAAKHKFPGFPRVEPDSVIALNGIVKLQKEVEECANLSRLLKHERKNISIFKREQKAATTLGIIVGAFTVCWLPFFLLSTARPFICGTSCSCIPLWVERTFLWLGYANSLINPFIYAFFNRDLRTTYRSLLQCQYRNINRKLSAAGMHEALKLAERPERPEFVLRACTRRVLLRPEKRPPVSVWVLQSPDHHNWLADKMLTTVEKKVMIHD
# D(3) dopamine receptor, sequence (P35462 whole entry): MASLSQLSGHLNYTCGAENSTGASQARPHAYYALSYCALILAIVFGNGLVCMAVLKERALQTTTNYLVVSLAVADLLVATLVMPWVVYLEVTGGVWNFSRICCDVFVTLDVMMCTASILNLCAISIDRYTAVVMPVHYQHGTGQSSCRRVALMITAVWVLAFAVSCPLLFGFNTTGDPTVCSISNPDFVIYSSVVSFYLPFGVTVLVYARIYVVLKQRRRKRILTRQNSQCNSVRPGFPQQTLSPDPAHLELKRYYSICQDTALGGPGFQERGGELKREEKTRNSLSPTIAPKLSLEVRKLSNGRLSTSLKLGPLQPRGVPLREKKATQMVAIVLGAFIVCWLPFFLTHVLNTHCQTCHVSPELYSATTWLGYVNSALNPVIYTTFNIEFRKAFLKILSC
# 5-hydroxytryptamine receptor 6, sequence (P50406 whole entry): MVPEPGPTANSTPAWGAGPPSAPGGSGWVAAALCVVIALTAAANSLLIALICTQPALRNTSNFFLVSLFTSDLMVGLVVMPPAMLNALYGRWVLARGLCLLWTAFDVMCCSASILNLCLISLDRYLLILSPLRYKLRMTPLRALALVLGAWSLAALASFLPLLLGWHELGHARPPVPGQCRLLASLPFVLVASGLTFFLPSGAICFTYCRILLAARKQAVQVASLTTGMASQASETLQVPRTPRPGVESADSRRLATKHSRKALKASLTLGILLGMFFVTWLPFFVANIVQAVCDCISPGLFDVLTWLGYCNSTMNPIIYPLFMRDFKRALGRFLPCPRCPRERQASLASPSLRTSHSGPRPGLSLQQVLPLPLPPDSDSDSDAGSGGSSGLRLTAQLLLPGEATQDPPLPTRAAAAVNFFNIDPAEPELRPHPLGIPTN
# 5-hydroxytryptamine receptor 2B, sequence (P41595 whole entry): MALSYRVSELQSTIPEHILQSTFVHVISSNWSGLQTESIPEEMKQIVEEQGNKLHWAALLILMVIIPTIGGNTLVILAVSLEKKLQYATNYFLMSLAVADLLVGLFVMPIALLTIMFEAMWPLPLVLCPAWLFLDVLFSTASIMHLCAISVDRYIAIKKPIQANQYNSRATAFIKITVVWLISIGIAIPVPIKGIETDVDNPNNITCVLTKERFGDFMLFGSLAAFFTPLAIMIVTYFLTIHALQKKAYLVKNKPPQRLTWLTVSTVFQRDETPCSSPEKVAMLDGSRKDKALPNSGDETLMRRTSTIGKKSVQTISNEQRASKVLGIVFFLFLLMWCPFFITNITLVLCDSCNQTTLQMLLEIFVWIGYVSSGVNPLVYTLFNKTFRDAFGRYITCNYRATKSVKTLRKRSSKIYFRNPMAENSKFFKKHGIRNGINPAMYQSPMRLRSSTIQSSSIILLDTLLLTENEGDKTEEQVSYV
# Sodium-dependent serotonin transporter, sequence (P31645 whole entry): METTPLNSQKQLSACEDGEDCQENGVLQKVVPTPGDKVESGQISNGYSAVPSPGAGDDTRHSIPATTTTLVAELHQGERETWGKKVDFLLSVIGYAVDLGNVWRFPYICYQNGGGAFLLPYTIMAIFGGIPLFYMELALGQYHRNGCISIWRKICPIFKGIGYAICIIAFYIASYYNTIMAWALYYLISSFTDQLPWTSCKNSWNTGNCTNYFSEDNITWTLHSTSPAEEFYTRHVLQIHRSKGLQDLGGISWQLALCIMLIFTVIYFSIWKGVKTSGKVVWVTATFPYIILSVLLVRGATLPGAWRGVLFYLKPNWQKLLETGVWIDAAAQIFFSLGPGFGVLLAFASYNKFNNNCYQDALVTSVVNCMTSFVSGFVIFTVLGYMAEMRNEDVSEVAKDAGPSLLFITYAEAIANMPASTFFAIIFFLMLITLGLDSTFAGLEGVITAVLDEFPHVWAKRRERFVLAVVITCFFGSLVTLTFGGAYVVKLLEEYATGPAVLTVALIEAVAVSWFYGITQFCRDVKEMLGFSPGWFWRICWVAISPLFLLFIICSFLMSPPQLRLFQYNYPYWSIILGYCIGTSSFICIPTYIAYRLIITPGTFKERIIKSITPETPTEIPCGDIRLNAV
# Beta-2 adrenergic receptor, sequence (P07550 whole entry): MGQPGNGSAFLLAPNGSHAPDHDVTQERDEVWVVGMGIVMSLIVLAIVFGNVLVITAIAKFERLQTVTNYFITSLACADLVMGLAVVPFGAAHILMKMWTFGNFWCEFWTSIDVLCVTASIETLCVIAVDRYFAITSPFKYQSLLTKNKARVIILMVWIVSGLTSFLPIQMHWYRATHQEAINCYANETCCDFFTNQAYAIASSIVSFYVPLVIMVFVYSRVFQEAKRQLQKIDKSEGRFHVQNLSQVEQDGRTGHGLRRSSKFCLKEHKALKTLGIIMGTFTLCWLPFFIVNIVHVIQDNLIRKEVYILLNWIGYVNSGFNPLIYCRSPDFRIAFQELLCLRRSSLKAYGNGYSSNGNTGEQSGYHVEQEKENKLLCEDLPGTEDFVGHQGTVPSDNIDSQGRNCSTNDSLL
# D(2) dopamine receptor, sequence (P14416 whole entry): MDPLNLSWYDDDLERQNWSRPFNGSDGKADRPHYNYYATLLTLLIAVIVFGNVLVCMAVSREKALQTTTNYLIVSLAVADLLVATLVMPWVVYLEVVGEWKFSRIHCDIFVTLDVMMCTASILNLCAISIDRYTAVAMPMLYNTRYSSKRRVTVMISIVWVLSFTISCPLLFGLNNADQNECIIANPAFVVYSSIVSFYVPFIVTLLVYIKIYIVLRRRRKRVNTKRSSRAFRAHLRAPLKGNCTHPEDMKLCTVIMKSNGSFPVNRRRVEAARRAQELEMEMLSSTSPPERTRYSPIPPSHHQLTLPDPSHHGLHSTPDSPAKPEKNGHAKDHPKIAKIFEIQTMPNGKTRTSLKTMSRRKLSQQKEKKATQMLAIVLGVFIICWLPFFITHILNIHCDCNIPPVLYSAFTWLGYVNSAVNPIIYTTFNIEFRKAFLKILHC
# Histamine H2 receptor, sequence (P25021 whole entry): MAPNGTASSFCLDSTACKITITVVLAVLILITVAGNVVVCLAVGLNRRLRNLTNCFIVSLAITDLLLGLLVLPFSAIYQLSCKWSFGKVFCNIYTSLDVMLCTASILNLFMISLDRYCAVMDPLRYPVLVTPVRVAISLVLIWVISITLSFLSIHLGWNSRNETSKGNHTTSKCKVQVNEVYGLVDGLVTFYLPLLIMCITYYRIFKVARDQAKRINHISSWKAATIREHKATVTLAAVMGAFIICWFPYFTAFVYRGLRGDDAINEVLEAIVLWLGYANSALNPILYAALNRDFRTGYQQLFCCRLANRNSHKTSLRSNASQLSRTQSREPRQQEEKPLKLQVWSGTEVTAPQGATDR
smiles,measurement,setting,value
"C=CCOc1cc(F)c(F)cc1C1CC1CN (single isomer, unassigned; (-))",Emax,[1],< 15%
"C=CCOc1cc(F)c(F)cc1C1CC1CN.Cl (single isomer, unassigned; (+))",Ki,[2]; read-out: Ki,750 nM
same,Ki,[2]; read-out: pKi (converted),933 nM
same,Activity,[3],Non-toxic
same,Ki,[4]; read-out: Ki,661 nM
same,Ki,[4]; read-out: pKi (converted),166 nM
same,Ki,[5],278 nM
same,Ki,[6]; read-out: Ki,201 nM
same,Ki,[6]; read-out: pKi (converted),195 nM
same,Ki,[7],2110 nM
same,pKi,[7],5.68
same,Ki,[8],807 nM
same,Ki,[9],1680 nM
same,Ki,[10],4900 nM
same,Ki,[11],2840 nM
same,Ki,[12]; read-out: Ki,1270 nM
same,Ki,[12]; read-out: pKi (converted),1020 nM
same,Ki,[13],3390 nM
same,Ki,[14],1260 nM
same,Ki,[15]; read-out: Ki,111 nM
same,Ki,[15]; read-out: pKi (converted),115 nM
"C=CCOc1cc(F)c(F)cc1C1CC1CN (single isomer, unassigned; (+))",Activity,[16],Active
same,Activity,[17],Dose-dependent effect
same,Activity,[18],Active
same,Activity,[19],Active
same,Activity,[20],Active
same,Activity,[21],Active
same,Activity,[22],Active
same,Activity,[23],inactive
same,Activity,[24],Active
same,Activity,[25],inactive
same,Activity,[26],inactive
same,Activity,[27],inactive
O=C(CCCN1CCC(O)(c2ccc(Cl)cc2)CC1)c1ccc(F)cc1 [HALOPERIDOL],Activity,[28],Dose-dependent effect
